Measurements: article PMC3900297 (Biotechnology and applied biochemistry, 2013)
“And” between values parts separate entries of the source, which are not always exact repeats. Equal entries are not always repeated. Where two headings read alike, the source gives them in different places.

Tests used:
CYP261D1 (P450-PE36) = test: absorbance spectral titration; format: binding, Moritella sp. PE36; details: 0.1 M Na-Hepes pH 7.4, 0.5 mM EDTA, 25 °C, ambient pressure
Outline: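 Recombinant His-tagged enzyme was expressed with […] and 0.5 mM IPTG for 48 h at 30 °C, then Ni-NTA purified. (+) and (−) forms were separated on cation-exchange and DEAE resins and dialyzed into Hepes/glycerol/KCl/TCEP. Titration spectra were taken in a stirred, thermostated cell and analysed by PCA/SVD against high-spin, low-spin and P420 standards. Spin-state changes were fitted to the tight-binding (square-root) equation.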

CYP261C1 (P450-SS9) = molecular target: T1, CYP261C1 (P450-SS9) (Photobacterium profundum, UniProt Q6LGK6); test: absorbance spectral titration; format: binding; details: μM
T1 sequence (Q6LGK6 1-480): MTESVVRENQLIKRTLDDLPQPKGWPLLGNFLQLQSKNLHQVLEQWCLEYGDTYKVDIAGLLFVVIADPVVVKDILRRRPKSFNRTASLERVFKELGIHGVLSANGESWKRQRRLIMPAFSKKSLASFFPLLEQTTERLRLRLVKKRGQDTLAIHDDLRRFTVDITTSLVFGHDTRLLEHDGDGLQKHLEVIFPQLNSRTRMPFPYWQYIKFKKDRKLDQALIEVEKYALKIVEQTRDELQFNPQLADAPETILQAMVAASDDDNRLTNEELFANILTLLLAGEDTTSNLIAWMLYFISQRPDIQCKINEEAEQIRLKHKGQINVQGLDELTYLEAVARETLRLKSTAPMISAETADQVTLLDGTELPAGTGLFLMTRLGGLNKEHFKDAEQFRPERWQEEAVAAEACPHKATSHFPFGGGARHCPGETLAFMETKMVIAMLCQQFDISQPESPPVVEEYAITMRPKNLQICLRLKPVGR
Outline: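 Recombinant CYP261C1 expressed in E. coli TOPP3, Ni-NTA purified, then separated into (+) and (−) forms on cation/anion exchange. Fatty-acid titrations tracked by absorbance spectra at 25 °C in 0.1 M Na-Hepes pH 7.4 with 0.5 mM EDTA. Spectral series underwent PCA, with least-squares fitting to high-spin, low-spin and P420 standards. Kd came from the tight-binding (square-root) equation.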

Kd (CYP261D1 (P450-PE36); read-out: Myristic acid / KD, (+) conformer) [µM]	Kd (CYP261D1 (P450-PE36); read-out: Myristic acid / KD, (−) conformer) [µM]	Kd (CYP261C1 (P450-SS9); Myristic acid / KD)	Structure (SMILES)	Kd (CYP261D1 (P450-PE36); read-out: Arachidonic acid / KD, (+) conformer) [µM]	Kd (CYP261D1 (P450-PE36); read-out: Arachidonic acid / KD, (−) conformer) [µM]	Kd (CYP261C1 (P450-SS9); Arachidonic acid / KD)
2.4 ± 0.7	3 ± 1	8.1 µM and 3.6 µM	CCCCCCCCCCCCCC(=O)O [Myristic acid]			
			CCCCC/C=C\C/C=C\C/C=C\C/C=C\CCCC(=O)O [Arachidonic acid]	3.1 ± 0.6	8.9 ± 2.2	9.7 µM and 10.4 µM
